From the RNAGym collection of RNA variant scans (doi:10.1126/science.aae0568)
Fewer inactive variants are shown than the library holds.

B1: tRNA (parent)
chain: GUUCCGUUGGCGUAAUGGUAACGCGUCUCCCUCCUAAGGAGAAGACUGCGGGUUCGAGUCCCGUACGGAACG

Variants of: B1
Assay: yeast fitness relative to wild type (ratio to wild type); higher = fitter; tRNA-Arg(CCU), competitive growth, 37 C, YPD
Procedure, shortened: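 Variants of the tRNA-Arg(CCU) gene were chemically synthesised with a 3% per-site mutation rate across 69 sites and placed at the native genomic locus in Saccharomyces cerevisiae. Six parallel replicates of the pooled strains were competed in YPD at 37°C for 24 hours, and gene amplicons from the start and end populations were read by 100-nucleotide paired-end sequencing. Darwinian fitness relative to wild type was derived from changes in genotype frequencies. Genotypes required ≥ 100 starting reads, and estimates < 0.5 were set to 0.5.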

| Variant | yeast fitness |
| --- | --- |
| C5U C30U A37G | 0.64 |
| C5U C30U A40U A70C | ≤ 0.5 |
| C5U C46A C66U | 0.663 |
| C5U C46G C62U C66G | 0.538 |
| C5U C34A G63A | ≤ 0.5 |
| C5U C34A A36G G63A | ≤ 0.5 |
| C5U C31U A57C G58A A69G | ≤ 0.5 |
| C5U C27U A37G A40C U47A | ≤ 0.5 |
| C5U C46G C49G | 0.527 |
| C5U C31U G68C | 0.653 |
| C5U C27A G41C A57U | ≤ 0.5 |
| C5U C60A | 0.585 |
| C5U C60G | 0.627 |
| C5U C62G G63C A65U | ≤ 0.5 |
| C5U C33U C61U | 0.632 |
| C5U C29U C31U U54G A65U G67A | ≤ 0.5 |
| C5U C34A C49A U59G | ≤ 0.5 |
| C5U C30U U47A G67C | 0.542 |
| C5U C31G C33G | 0.579 |
| C5U C46G G52C C62G C66U | ≤ 0.5 |
| C5U C27G C33G G41C C61A | ≤ 0.5 |
| C5U C46A | 1 |
| C5U C46U | 1.07 |
| C5U G6C A20U A45U | ≤ 0.5 |

| Variant | yeast fitness |
| --- | --- |
| C5U C34A A36G | ≤ 0.5 |
| C5U C27G A69C | ≤ 0.5 |
| C5U C33G C49A | ≤ 0.5 |
| C5U C34A U53A A57U A65U | ≤ 0.5 |
| C5U C30G G51C G56U | ≤ 0.5 |
| C5U C29U A45C C60A | ≤ 0.5 |
| C5U C29A A45C | 0.669 |
| C5U C33U G39A | 0.649 |
| C5U C27A G63C | ≤ 0.5 |
| C5U C27G U32A | 0.561 |
| C5U G6A C31G G50C U54C | ≤ 0.5 |
| C5U C33U A65G C66A | ≤ 0.5 |
| C5U C34G A65C | 0.525 |
| C5U C31G U32C A37C G50C A69C | ≤ 0.5 |
| C5U C34G A45C C66G | ≤ 0.5 |
| C5U C29G C33U | ≤ 0.5 |
| C5U C30U A45U | 0.701 |
| C5U G6C A21C A42U C46U C66U | ≤ 0.5 |
| C5U C27G C31G G44C A45G | ≤ 0.5 |
| C5U C33G C34U G38C U47A | ≤ 0.5 |
| C5U C30U G44C G67C | ≤ 0.5 |
| C5U C33G G38A C60A | 0.542 |
| C5U C34A U64G | ≤ 0.5 |
| C5U C46G G68U | ≤ 0.5 |

| Variant | yeast fitness |
| --- | --- |
| C5U C30G G56C | ≤ 0.5 |
| C5U C29A U35G C46U U54G | ≤ 0.5 |
| C5U C34U A69U | 0.59 |
| C5U C30G C61U | ≤ 0.5 |
| C5U C55U G56C | 0.746 |
| C5U C31G A45U C62U | 0.629 |
| C5U C27G U28G | ≤ 0.5 |
| C5U C27U A37C C60A | 0.546 |
| C5U C30A A65C | 0.703 |
| C5U C29U | 0.867 |
| C5U C29A | 0.569 |
| C5U C33A A36C A37C A43G A69U | ≤ 0.5 |
| C5U C66U | 0.877 |
| C5U C34U C49U U53C G67U | ≤ 0.5 |
| C5U C27G G39C G52A | ≤ 0.5 |
| C5U C33A C55U | ≤ 0.5 |
| C5U C24U G44C C60A | 0.527 |
| C5U G6A C22U G25C | ≤ 0.5 |
| C5U C31U C33U C34G A40C G63A | ≤ 0.5 |
| C5U C34U C49G G52C C55U C62G | ≤ 0.5 |
| C5U C34A G39C G52A G58A | ≤ 0.5 |
| C5U C30A A42U | 0.59 |
| C5U C29G A37C C49U C66A | 0.627 |
| C5U C31G | 0.918 |

| Variant | yeast fitness |
| --- | --- |
| C5U C30G A36U G51A G52A U64G | ≤ 0.5 |
| C5U C49U A65C | 0.745 |
| C5U C49U A65U | 0.644 |
| C5U C29U A69U | 0.72 |
| C5U C27U A37C | ≤ 0.5 |
| C5U C34G A45U | 0.534 |
| C5U C24U U32C | 0.72 |
| C5U C30U C34G G38C A65C | ≤ 0.5 |
| C5U C33A G39C G51C C62U A69C | 0.543 |
| C5U C31G A40G A45G C46G G48A | ≤ 0.5 |
| C5U C33U A37C A42U U47C G52A U54C G67A | ≤ 0.5 |
| C5U C29G C30G A65C | ≤ 0.5 |
| C5U C29A A57U A69C | ≤ 0.5 |
| C5U C27G C55G A69U | ≤ 0.5 |
| C5U C34G C55A G63C | ≤ 0.5 |
| C5U C29A A65C | ≤ 0.5 |
| C5U C33G A36U | ≤ 0.5 |
| C5U C34U A42U | 0.529 |
| C5U C27U A37C C60A C66U | ≤ 0.5 |
| C5U C33U A69C | 0.556 |
| C5U C34A C55G | ≤ 0.5 |
| C5U C31G C66U | 0.736 |
| C5U C55A C62A | ≤ 0.5 |
| C5U C29G C34G | 0.542 |

| Variant | yeast fitness |
| --- | --- |
| C5U C46U C55G U64A | 0.638 |
| C5U C31U G48C | 0.682 |
| C5U C31U G50A U54C C55G | ≤ 0.5 |
| C5U C30A G39A C66G | ≤ 0.5 |
| C5U C55A A57C | ≤ 0.5 |
| C5U G6A A15U C31U U32C G67C | ≤ 0.5 |
| C5U C46G C62U | 0.697 |
| C5U C29U A45U | 0.924 |
| C5U C29G A57G | 0.655 |
| C5U C61G | 0.771 |
| C5U C61U | 0.971 |
| C5U C29G G68A | ≤ 0.5 |
| C5U C46U A57G A70C | ≤ 0.5 |
| C5U C31G G56C | 0.527 |
| C5U C31U C46U G51A | 0.69 |
| C5U C33G C34G C46U | ≤ 0.5 |
| C5U G6A U35C A36U G38A C46A U54C | ≤ 0.5 |
| C5U C55A C61G | ≤ 0.5 |
| C5U C27U U28G C33G A36G | ≤ 0.5 |
| C5U C55U G56C C62U | 0.932 |
| C5U C29G G63A | ≤ 0.5 |
| C5U C27U C61G | ≤ 0.5 |
| C5U C29U A43U | 0.89 |
| C5U C33G C49A A70C | ≤ 0.5 |

| Variant | yeast fitness |
| --- | --- |
| C5U G6A G44C G63A | ≤ 0.5 |
| C5U C49U C66U | 0.887 |
| C5U C31U G41A | 0.831 |
| C5U C33U A45C C46G A69U | ≤ 0.5 |
| C5U C34A G50C | ≤ 0.5 |
| C5U C30U C49G | 0.62 |
| C5U C33U C49G A65C | ≤ 0.5 |
| C5U C49U U64A | ≤ 0.5 |
| C5U C31G G51C | 0.572 |
| C5U C31A C34A A36G | ≤ 0.5 |
| C5U C29G C30A U64G A69C | ≤ 0.5 |
| C5U C24U C29A | 0.574 |
| C5U C27U G48A G67C | ≤ 0.5 |
| C5U C27G C31G | 0.679 |
| C5U C49U C61A | ≤ 0.5 |
| C5U C29U A43G G48C C55A | ≤ 0.5 |
| C5U C29G G44A A57U | ≤ 0.5 |
| C5U C27A | 0.817 |
| C5U C27G | 0.61 |
| C5U C31G G68C | 0.645 |
| C5U C30G C31A G63C | ≤ 0.5 |
| C5U C31G G48C G58A | ≤ 0.5 |
| C5U C62A | 0.649 |
| C5U C62G | 0.702 |

| Variant | yeast fitness |
| --- | --- |
| C5U C24U C46G A65C | 0.537 |
| C5U C29G C49U A69U | ≤ 0.5 |
| C5U C31G C33G C34U G68A | 0.671 |
| C5U C34A G44C C62U | 0.723 |
| C5U C31U C61A | 0.552 |
| C5U C27A A42U G48A C49G C60A | 0.592 |
| C5U C60A C62G | ≤ 0.5 |
| C5U G6C A14G | ≤ 0.5 |
| C5U C30U A40U | 0.567 |
| C5U C55A G68C | ≤ 0.5 |
| C5U C33G C55U | ≤ 0.5 |
| C5U C31U G39A A57C | 0.574 |
| C5U C66G G68C | 0.541 |
| C5U C27U G56A | 0.704 |
| C5U C33A A36C A37C A43G | ≤ 0.5 |
| C5U C49U G67C | 0.608 |
| C5U C33G C46A C66A | ≤ 0.5 |
| C5U C55G | 0.676 |
| C5U C55U G67C | ≤ 0.5 |
| C5U C34U A65U | 0.565 |
| C5U C34G A45U U53G A57G | 0.672 |
| C5U C61A C66A | ≤ 0.5 |
| C5U C27G G38U | ≤ 0.5 |
